Measurements as given in ChEMBL document CHEMBL4340525, “Tumor-Targeted Delivery of 6-Diazo-5-oxo-l-norleucine (DON) Using Substituted Acetylated Lysine Prodrugs” (J Med Chem, 2019).

Assay: Tmax in CES1-deficient C57BL/6 mouse jejunum implanted with mouse EL4 cells at 3.2 mg/kg, sc administered as single dose by LC-MS/MS analysis
Format: ADME, organism-based
Conditions: in vivo, BLD = below limit of detection
Method in brief: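 Male and female C57BL/6 CES1-/- mice, 6–8 weeks old, carried flank EL4 tumours from SC injection of 1 × 10^6 cells in PBS. Dosing began at about 400 mm3 mean tumour volume. Each mouse got one SC dose of 3.2 mg/kg (1 mg/kg DON equivalent) in ethanol/Tween 80/saline 5:10:85. Plasma, jejunum and tumour were taken at set times, n = 3 per time point. Prodrug and dabsyl-derivatised DON were measured by LC-MS/MS. Noncompartmental analysis: Cmax and Tmax observed, AUClast by log-linear trapezoidal rule.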

For `CC(=O)NCCCC[C@H](NC(=O)C12CC3CC(CC(C3)C1)C2)C(=O)N[C@@H](CCC(=O)C=[N+]=[N-])C(=O)OC(C)C`, the Tmax was “Bld”.
